Reference: ChEMBL document CHEMBL1122519, “Bispyridinamines: a new class of topical antimicrobial agents as inhibitors of dental plaque” (1984)

Columns and labels:
[1] = test system: Streptococcus mutans; assay: Minimum plaque inhibitory concentration using a standard test organism, Streptococcus mutans OMZ-61; format: functional, organism-based
Method in brief: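 Ceramic hydroxylapatite plates were soaked twice for 1 min each in compound at […] (aqueous), air-dried and rinsed, then hung in sucrose beef-extract medium (pH 7.0) inoculated with late-log S. mutans OMZ-61. Incubation was anaerobic at 37 °C for 24 h, and treatment plus reinoculation were repeated for a second 24 h. Plaque was stained with 1% FD&C Red No. 3 and scored visually. The value is the lowest concentration giving no plaque while medium growth matched control.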

[2] = test system: Klebsiella pneumoniae; assay: Minimum inhibitory concentration against Klebsiella pneumonia 39645; format: functional
Method in brief: (§1)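 Serial twofold tube dilution in tryptose phosphate broth. Each compound was prepared as a 1000 μg/mL aqueous stock and diluted in double-strength broth, then 2×10^5 cells were added. Tubes were incubated aerobically at 37 °C for 24 h. The MIC was taken as the lowest concentration with no visible growth.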

[3] = test system: Escherichia coli; assay: Antimicrobial minimum inhibitory concentration against Escherichia coli 100/B22; format: functional; method in brief: as §1
[4] = test system: Staphylococcus aureus; assay: Minimum antimicrobial inhibitory concentration against Staphylococcus aureus; format: functional; method in brief: as §1
[5] = test system: Escherichia coli; assay: Minimum inhibitory concentration against Escherichia coli (Vogel); format: functional; method in brief: as §1
[6] = test system: Escherichia coli; assay: Antimicrobial minimum inhibitory concentration against Escherichia coli AB1932-1; format: functional; method in brief: as §1
[7] = test system: Pseudomonas aeruginosa; assay: Minimum antimicrobial inhibitory concentration against Pseudomonas aeruginosa MGH-2; format: functional; method in brief: as §1
[8] = test system: Proteus mirabilis; assay: Minimum antimicrobial inhibitory concentration against Proteus mirabilis MGH-1; format: functional; method in brief: as §1

Br.Br.CCCCCCN=c1ccn(CCCCCCCn2ccc(=NCCCCCC)cc2)cc1
Concentration [1]: > 1% | MIC [2]: 15.6 mg/L | MIC [3]: 7.8 mg/L | MIC [4]: 0.4 mg/L | MIC [5]: 15.6 mg/L | MIC [6]: 7.8 mg/L | MIC [7]: > 125 mg/L | MIC [8]: > 125 mg/L

Br.Br.CCCCCCCCCCCCN=c1ccn(CCCCCCCn2ccc(=NCCCCCCCCCCCC)cc2)cc1
Concentration [1]: 0.1% | MIC [2]: > 62.5 mg/L | MIC [3]: 62.5 mg/L | MIC [4]: 3.9 mg/L | MIC [5]: 62.5 mg/L | MIC [6]: 62.5 mg/L | MIC [7]: 62.5 mg/L | MIC [8]: 62.5 mg/L

CCCCCCCN=c1ccn(CCCCCCCCn2ccc(=NCCCCCCC)cc2)cc1.Cl.Cl
Concentration [1]: 0.1% | MIC [2]: 2 mg/L | MIC [3]: 2 mg/L | MIC [4]: 0.5 mg/L | MIC [5]: 2 mg/L | MIC [6]: 1 mg/L | MIC [7]: 31.3 mg/L | MIC [8]: 62.6 mg/L

Br.Br.N=c1ccn(CCCCCCCCn2ccc(=N)cc2)cc1
Concentration [1]: > 1% | MIC [2]: > 500 mg/L | MIC [3]: 250 mg/L | MIC [4]: 31.3 mg/L | MIC [5]: 125 mg/L | MIC [6]: 125 mg/L | MIC [7]: > 500 mg/L | MIC [8]: > 500 mg/L

Br.Br.CCCCC(CC)CN=c1ccn(CCCCCCCCn2ccc(=NCC(CC)CCCC)cc2)cc1 (centres undefined)
Concentration [1]: 0.004% | MIC [2]: 7.8 mg/L | MIC [3]: 2 mg/L | MIC [4]: 0.3 mg/L | MIC [5]: 3.9 mg/L | MIC [6]: 1 mg/L | MIC [7]: 125 mg/L | MIC [8]: 125 mg/L

CS(=O)(=O)O.CS(=O)(=O)O.Clc1ccc(N=c2ccn(CCCCCCCCCCn3ccc(=Nc4ccc(Cl)cc4)cc3)cc2)cc1
Concentration [1]: > 1% | MIC [2]: 3.1 mg/L | MIC [3]: 1.6 mg/L | MIC [4]: 0.4 mg/L | MIC [5]: 1.6 mg/L | MIC [6]: 0.8 mg/L | MIC [7]: 62.5 mg/L | MIC [8]: > 125 mg/L

Br.Br.c1cn(CCCCCCn2ccc(=NC3CCCCC3)cc2)ccc1=NC1CCCCC1
Concentration [1]: > 1% | MIC [2]: > 125 mg/L | MIC [3]: > 125 mg/L | MIC [4]: 15.6 mg/L | MIC [5]: > 125 mg/L | MIC [6]: 125 mg/L | MIC [7]: > 125 mg/L | MIC [8]: > 125 mg/L

Br.Br.c1cn(CCCCCCCCCn2ccc(=NC3CCCCC3)cc2)ccc1=NC1CCCCC1
Concentration [1]: > 1% | MIC [2]: 125 mg/L | MIC [3]: 31.3 mg/L | MIC [4]: 1 mg/L | MIC [5]: 31.3 mg/L | MIC [6]: 31.3 mg/L | MIC [7]: 500 mg/L | MIC [8]: > 500 mg/L

Br.Br.CCCCCCN=c1ccn(CCCCCn2ccc(=NCCCCCC)cc2)cc1
MIC [2]: > 125 mg/L | MIC [3]: 62.5 mg/L | MIC [4]: 2 mg/L | MIC [5]: 125 mg/L | MIC [6]: 31.3 mg/L | MIC [7]: > 125 mg/L | MIC [8]: > 250 mg/L

Br.Br.CCCCC(CC)CN=c1ccn(CCCCCn2ccc(=NCC(CC)CCCC)cc2)cc1 (centres undefined)
Concentration [1]: > 1% | MIC [2]: > 125 mg/L | MIC [3]: 15.6 mg/L | MIC [4]: 0.5 mg/L | MIC [5]: 15.6 mg/L | MIC [6]: 7.8 mg/L | MIC [7]: 125 mg/L | MIC [8]: > 125 mg/L

Br.Br.CCCCCCCCCCN=c1ccn(CCCCCCn2ccc(=NCCCCCCCCCC)cc2)cc1
Concentration [1]: 0.01% | MIC [2]: 3.9 mg/L | MIC [3]: 7.8 mg/L | MIC [4]: 1 mg/L | MIC [5]: 2 mg/L | MIC [6]: 2 mg/L | MIC [7]: 7.8 mg/L | MIC [8]: 2 mg/L

Br.Br.CCCCCCCCCCN=c1ccn(CCCCCCCn2ccc(=NCCCCCCCCCC)cc2)cc1
Concentration [1]: 0.01% | MIC [2]: 7.8 mg/L | MIC [3]: 3.9 mg/L | MIC [4]: 1 mg/L | MIC [5]: 3.9 mg/L | MIC [6]: 3.9 mg/L | MIC [7]: 7.8 mg/L | MIC [8]: 3.9 mg/L

Br.Br.CCCCCCCCCCCCN=c1ccn(CCCCCCCCCn2ccc(=NCCCCCCCCCCCC)cc2)cc1
Concentration [1]: 0.1% | MIC [2]: > 62.5 mg/L | MIC [3]: 62.5 mg/L | MIC [4]: 7.8 mg/L | MIC [5]: 62.5 mg/L | MIC [6]: > 62.5 mg/L | MIC [7]: > 62.5 mg/L | MIC [8]: 62.5 mg/L

Br.Br.c1cn(CCCCCCCCCCn2ccc(=NC3CCCCC3)cc2)ccc1=NC1CCCCC1
Concentration [1]: > 1% | MIC [2]: > 125 mg/L | MIC [3]: 15.6 mg/L | MIC [4]: 0.2 mg/L | MIC [5]: 15.6 mg/L | MIC [6]: 7.8 mg/L | MIC [7]: > 125 mg/L | MIC [8]: > 125 mg/L

CCCCCCN=c1ccn(CCCCCCCCCCCCn2ccc(=NCCCCCC)cc2)cc1.Cl.Cl
Concentration [1]: 0.01% | MIC [2]: 1 mg/L | MIC [3]: 0.5 mg/L | MIC [4]: 0.2 mg/L | MIC [5]: 1 mg/L | MIC [6]: 1 mg/L | MIC [7]: 15.6 mg/L | MIC [8]: 7.8 mg/L

Br.Br.CCCCCCN=c1ccn(CCCCn2ccc(=NCCCCCC)cc2)cc1
MIC [2]: > 125 mg/L | MIC [3]: 125 mg/L | MIC [4]: 7.8 mg/L | MIC [5]: 125 mg/L | MIC [6]: 62.5 mg/L | MIC [7]: > 250 mg/L | MIC [8]: > 125 mg/L

Br.Br.Fc1ccc(N=c2ccn(CCCCCCn3ccc(=Nc4ccc(F)cc4)cc3)cc2)cc1
Concentration [1]: > 1% | MIC [2]: > 125 mg/L | MIC [3]: 15.6 mg/L | MIC [4]: 15.6 mg/L | MIC [5]: 31.3 mg/L | MIC [6]: 15.6 mg/L | MIC [7]: > 62.5 mg/L | MIC [8]: > 125 mg/L

CS(=O)(=O)O.CS(=O)(=O)O.Clc1ccc(N=c2ccn(CCCCCCCCn3ccc(=Nc4ccc(Cl)cc4)cc3)cc2)cc1
Concentration [1]: > 1% | MIC [2]: 31.3 mg/L | MIC [3]: 3.1 mg/L | MIC [4]: 0.4 mg/L | MIC [5]: 3.1 mg/L | MIC [6]: 1.6 mg/L | MIC [7]: 125 mg/L | MIC [8]: 125 mg/L

Br.Br.CCCCCCN=c1ccn(CCCCCCCCn2ccc(=NCCCCCC)cc2)cc1
Concentration [1]: > 1% | MIC [2]: 7.8 mg/L | MIC [3]: 3.9 mg/L | MIC [4]: 0.2 mg/L | MIC [5]: 3.9 mg/L | MIC [6]: 2 mg/L | MIC [7]: 125 mg/L | MIC [8]: > 250 mg/L

CCCCCCCCN=c1ccn(CCCCCCn2ccc(=NCCCCCCCC)cc2)cc1.Cl.Cl
Concentration [1]: 0.004% | MIC [2]: 2 mg/L | MIC [3]: 0.5 mg/L | MIC [4]: 0.2 mg/L | MIC [5]: 1 mg/L | MIC [6]: 0.5 mg/L | MIC [7]: 31.3 mg/L | MIC [8]: 15.6 mg/L

Br.Br.Clc1ccc(N=c2ccn(CCCCCCCCCn3ccc(=Nc4ccc(Cl)cc4)cc3)cc2)cc1
Concentration [1]: > 1% | MIC [2]: 7.8 mg/L | MIC [3]: 2 mg/L | MIC [4]: 0.6 mg/L | MIC [5]: 1 mg/L | MIC [6]: 1 mg/L | MIC [7]: 125 mg/L | MIC [8]: > 125 mg/L

Br.Br.CCCCCCCCCCCCN=c1ccn(CCCCCCCCn2ccc(=NCCCCCCCCCCCC)cc2)cc1
Concentration [1]: 0.1% | MIC [2]: > 62.5 mg/L | MIC [3]: > 62.5 mg/L | MIC [4]: 7.8 mg/L | MIC [5]: 31.3 mg/L | MIC [6]: 62.5 mg/L | MIC [7]: > 62.5 mg/L | MIC [8]: 62.5 mg/L

Br.Br.CCCCC(CC)CN=c1ccn(CCCCCCCCCCn2ccc(=NCC(CC)CCCC)cc2)cc1 (centres undefined)
Concentration [1]: 0.003% | MIC [2]: 3 mg/L | MIC [3]: 0.8 mg/L | MIC [4]: 0.2 mg/L | MIC [5]: 1.5 mg/L | MIC [6]: 0.4 mg/L | MIC [7]: 48.4 mg/L | MIC [8]: 12.1 mg/L

Br.Br.N=c1ccn(CCCCCCCCCCCCn2ccc(=N)cc2)cc1
Concentration [1]: > 1% | MIC [2]: > 62.5 mg/L | MIC [4]: 2 mg/L | MIC [5]: > 62.5 mg/L | MIC [7]: > 62.5 mg/L | MIC [8]: > 125 mg/L

Br.Br.N=c1ccn(CCCCCCCCCn2ccc(=N)cc2)cc1
Concentration [1]: > 1% | MIC [2]: 500 mg/L | MIC [4]: 31.3 mg/L | MIC [5]: 250 mg/L | MIC [7]: > 500 mg/L | MIC [8]: > 500 mg/L
